pIC50: −log10 of the molar value. ≈ marks a conversion by molar mass, not a printed value.
How the values were obtained:
Histone deacetylase = test: Inhibition of HDAC in human HeLa cells extractt; format: cell-free
A2780 [1] = test: Antiproliferative activity against human A2780 cells; format: functional, cell-based
Procedure, shortened: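 A2780 ovarian carcinoma proliferation assay in 384-well format, modified from the patent protocol. IC50 given as the mean of triplicate experiments ± SD; some values come from a single experiment.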

A2780 [2] = test: Anticancer activity against human A2780 cells expressing p21 waf1,cip1 xenografted in athymic nude mouse assessed as fold increase in fluorescence at 40 mg/kg, po administered once for 3 days relative to R306465; format: functional
Procedure, shortened: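 A2780 ovarian carcinoma cells engineered to express ZsGreen under the p21waf1,cip1 promoter were grafted subcutaneously into athymic nude mice. Animals were dosed orally at 40 mg/kg for 3 days. In vivo fluorescence induction was then read by noninvasive whole-body imaging and expressed as fold increase versus reference R306465 set at 1.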

[3] = AUC (0 to infinity) in Sprague-Dawley rat at 2.5 mg/kg, iv administered in water at pH 4.4; format: ADME, organism-based; set-up: time infinity, dose 2.5 mg/kg, route intravenous; settings: plasma
Procedure, shortened: (§1)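 Male Sprague-Dawley rats. IV arm dosed at 2.5 mg/kg in water at pH 4.4; oral arm dosed at 10 mg/kg in water at pH 4.5. AUC0-inf taken for each route. Clearance and Vdss come from the IV arm. F (%) comes from the oral versus IV exposure.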

[4] = Clearance in Sprague-Dawley rat at 2.5 mg/kg, iv administered in water at pH 4.4; format: ADME, organism-based; set-up: dose 2.5 mg/kg, route intravenous; settings: in vivo; procedure, shortened: as §1
[5] = Volume of distribution at steady state in Sprague-Dawley rat at 2.5 mg/kg, iv administered in water at pH 4.4; format: ADME, organism-based; set-up: dose 2.5 mg/kg, route intravenous; settings: in vivo, read-out: Vdss; procedure, shortened: as §1
[6] = Half life in Sprague-Dawley rat at 2.5 mg/kg, iv administered in water at pH 4.4 measured 1 to 4 hrs post dose; format: ADME, organism-based; set-up: dose 2.5 mg/kg, route intravenous; settings: in vivo
Procedure, shortened: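 Male Sprague-Dawley rats given 2.5 mg/kg IV in water at pH 4.4. Terminal half-life fitted over the 1 h to 4 h post-dose window.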

[7] = AUC (0 to infinity) in Sprague-Dawley rat at 10 mg/kg, po administered in water at pH 4.5; format: ADME, organism-based; set-up: time infinity, dose 10 mg/kg, route oral; settings: plasma; procedure, shortened: as §1
[8] = Oral bioavailability in Sprague-Dawley rat at 10 mg/kg administered in water at pH 4.5; format: ADME, organism-based; settings: in vivo; procedure, shortened: as §1
[9] = Thermodynamic solubility in phosphate-citrate buffer at pH 4.6; format: physicochemical
Procedure, shortened: (§2)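 Thermodynamic solubility. About 2.5 mg of solid was weighed and equilibrated in phosphate-citrate buffer at the stated pH, then filtered where needed. The filtrate was diluted in 0.1 N HCl/acetonitrile (1/1) and the concentration measured by UPLC.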

[10] = Thermodynamic solubility in phosphate-citrate buffer at pH 7.4; format: physicochemical; procedure, shortened: as §2
[11] = Half life in Sprague-Dawley rat at 2.5 mg/kg, iv administered in water at pH 4.4 measured 2 to 8 hrs post dose; format: ADME, organism-based; set-up: dose 2.5 mg/kg, route intravenous; settings: in vivo
Procedure, shortened: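 Male Sprague-Dawley rats given 2.5 mg/kg IV in water at pH 4.4. Half-life estimated from the 2 h to 8 h post-dose interval.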

[12] = Thermodynamic solubility in phosphate-citrate buffer at pH 7.7; format: physicochemical; procedure, shortened: as §2

| IC50 (Histone deacetylase) [nM] | pIC50 (A2780 [1]; Homo sapiens, A2780) | SMILES | further results |
| --- | --- | --- | --- |
| 7 | 6.66 | O=C(NO)c1cnc(N2CCC(NC(/C=C/c3ccccc3)CO)CC2)nc1 (centres undefined) | – |
| 1.5 | 7.35 | COCC(/C=C/c1ccccc1)N1CCN(c2ncc(C(=O)NO)cn2)CC1 (centres undefined) | – |
| 6.9 | 6.41 | CN1CCN(CC(/C=C/c2ccccc2)N2CCN(c3ncc(C(=O)NO)cn3)CC2)CC1 (centres undefined) | – |
| 7 | 6.91 | O=C(NO)c1cnc(N2CCN(C(/C=C/c3ccccc3)C(=O)N3CCOCC3)CC2)nc1 (centres undefined) | – |
| 2.1 | 7.19 | O=C(NO)c1cnc(N2CCN(C(/C=C/c3ccc(C(F)(F)F)cc3)CO)CC2)nc1 (centres undefined) | – |
| 1.5 | 7.33 | O=C(NO)c1cnc(N2CCC(CNC(/C=C/c3ccccc3)CO)CC2)nc1 (centres undefined) | – |
| 2 | > 7.52 | O=C(NO)c1cnc(N2CCN(C(/C=C/c3ccccc3F)CO)CC2)nc1 (centres undefined) | – |
| 1.5 | 7.18 | O=C(NO)c1cnc(N2CCN(Cc3ccc4ccccc4c3)CC2)nc1 | – |
| 0.95 | 7.74 | COc1ccc(/C=C/C(CO)N2CCN(c3ncc(C(=O)NO)cn3)CC2)cc1 (centres undefined) | – |
| 11 | 6.50 | O=C(NO)c1cnc(N2CCN(C(/C=C/c3ccccc3)CN3CCOCC3)CC2)nc1 (centres undefined) | – |
| 1 | 7.74 | Cc1ccc(/C=C/C(CO)N2CCN(c3ncc(C(=O)NO)cn3)CC2)cc1 (centres undefined) | – |
| 1.7 | 7.70 | CC(/C=C/c1ccccc1)N1CCN(c2ncc(C(=O)NO)cn2)CC1 (centres undefined) | – |
| 3.3 | 6.80 | CNC(=O)C(/C=C/c1ccccc1)N1CCN(c2ncc(C(=O)NO)cn2)CC1 (centres undefined) | – |
| 3.8 | 6.55 | NC(/C=C/c1ccccc1)CN1CCN(c2ncc(C(=O)NO)cn2)CC1 (centres undefined) | fold change (FC) (A2780 [2]): 0.5 |
| 8 | 6.53 | O=C(NO)c1cnc(N2CCOC(CNC(/C=C/c3ccccc3)CO)C2)nc1 (centres undefined) | – |
| 1.2 | 7.77 | O=C(NO)c1cnc(N2CCN(C(/C=C/c3ccc(Cl)cc3)CO)CC2)nc1 (centres undefined) | – |
| 0.9 | 7.54 | O=C(NO)c1cnc(N2CCN(C(/C=C/c3ccc(-c4ccccc4)cc3)CO)CC2)nc1 (centres undefined) | – |
| 1.2 | 7.44 | O=C(NO)c1cnc(N2CCN(C(/C=C/c3cccc(F)c3)CO)CC2)nc1 (centres undefined) | – |
| – | – | O=C(NO)c1cnc(N2CCN(C(/C=C/c3ccc(F)cc3)CO)CC2)nc1 (single isomer, unassigned; (+)) | pIC50 (A2780 [1]; a2780): 7.57 |
| – | – | O=C(NO)c1cnc(N2CCN(C(/C=C/c3ccc(F)cc3)CO)CC2)nc1 (single isomer, unassigned; (-)) | pIC50 (A2780 [1]; a2780): 7.51; AUC(0-inf) [3]: 521 ng·h/mL; clearance [4]: 76.7 mL/min/kg; Vd [5]: 1.6 L/kg; half-life [6]: 0.8 h; AUC(0-inf) [7]: 466 ng·h/mL; bioavailability [8]: 22% |
| 1.8 | – | O=C(NO)c1cnc(N2CCN(C(/C=C/c3ccccc3)CO)CC2)nc1 (single isomer, unassigned; (-)) | pIC50 (A2780 [1]; a2780): 7.52 |
| 1 | – | O=C(NO)c1cnc(N2CCN(C(/C=C/c3ccccc3)CO)CC2)nc1 (stereo in doubt; 3a1) | pIC50 (A2780 [1]; a2780): 7.40 |
| 2 | 7.60 | O=C(NO)c1cnc(N2CCN(C(/C=C/c3ccccc3)CO)CC2)nc1 (stereo in doubt; 3a) | solubility thermodynamic [9]: > 10000 µg/mL; solubility thermodynamic [10]: 1100 µg/mL (≈ 2980 µM); AUC(0-inf) [3]: 413 ng·h/mL; clearance [4]: 98.3 mL/min/kg; Vd [5]: 5.8 L/kg; half-life [11]: 2.6 h; AUC(0-inf) [7]: 316 ng·h/mL; bioavailability [8]: 19%; fold change (FC) (A2780 [2]): 5 |
| – | 7.49 | O=C(NO)c1cnc(N2CCN(C(/C=C/c3ccc(F)cc3)CO)CC2)nc1 (stereo in doubt; 3i) | – |
| – | 7.41 | O=C(NO)c1cnc(N2CCN(S(=O)(=O)c3ccc4ccccc4c3)CC2)nc1 [R-306465] | solubility thermodynamic [12]: < 100 µg/mL; AUC(0-inf) [3]: 2650 ng·h/mL; clearance [4]: 13.3 mL/min/kg; Vd [5]: 0.6 L/kg; half-life [11]: 1.5 h; AUC(0-inf) [7]: 3380 ng·h/mL; bioavailability [8]: 20% |
